Reference: ChEMBL document CHEMBL3751835, “Discovery of the imidazole-derived GPR40 agonist AM-3189” (Bioorg Med Chem Lett, 2016)
The source made the active and inactive calls. The rule behind the calls is not given here.

Assays:
[1] = target: T1, Peroxisome proliferator-activated receptor gamma (Homo sapiens) (UniProt P37231); test: Activity at PPARgamma (unknown origin) by cell based assay
T1 sequence (whole entry): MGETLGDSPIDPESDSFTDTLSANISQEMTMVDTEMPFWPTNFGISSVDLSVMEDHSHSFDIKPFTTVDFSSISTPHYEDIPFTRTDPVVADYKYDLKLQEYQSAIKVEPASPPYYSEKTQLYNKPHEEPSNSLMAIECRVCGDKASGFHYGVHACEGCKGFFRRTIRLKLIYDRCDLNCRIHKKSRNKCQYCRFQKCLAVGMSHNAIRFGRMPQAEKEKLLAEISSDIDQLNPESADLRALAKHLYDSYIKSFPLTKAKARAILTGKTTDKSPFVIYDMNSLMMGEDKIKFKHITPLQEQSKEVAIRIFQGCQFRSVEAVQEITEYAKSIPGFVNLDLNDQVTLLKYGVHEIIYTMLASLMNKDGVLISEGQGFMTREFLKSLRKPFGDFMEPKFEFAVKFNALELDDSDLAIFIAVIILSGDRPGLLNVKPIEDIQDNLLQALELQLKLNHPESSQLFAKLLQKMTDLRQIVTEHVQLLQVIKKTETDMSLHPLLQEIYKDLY

[2] = target: Free fatty acid receptor 1 (Mus musculus) (UniProt Q76JU9); test: Agonist activity at mouse GPR40 in presence of 0.01% human serum albumin
[3] = target: Free fatty acid receptor 1 (Rattus norvegicus) (UniProt Q8K3T4); test: Agonist activity at rat GPR40 in presence of 0.01% human serum albumin relative to AMG 837
[4] = Cmax in dog at 2 mg/kg, po; format: ADME, organism-based, Canis lupus familiaris; set-up: dose 2 mg/kg, route oral; details: in vivo
Method in brief: (§1)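 Oral doses given as a suspension in aqueous 1% Tween 80 in 1% methylcellulose; IV doses formulated in 10% N,N-dimethylacetamide, 10% ethanol, 30% propylene glycol, 50% sterile water. Animals per species: mouse n = 2 (plasma from two mice at each time point), rat n = 2, dog n = 3, cynomolgus monkey n = 3.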

[5] = system: Pancreatic islet; test: Induction of insulin release in human pancreatic islets; format: functional
[6] = target: Free fatty acid receptor 1 (Macaca fascicularis) (UniProt Q76JV1); test: Agonist activity at cynomolgus monkey GPR40 in presence of 0.01% human serum albumin relative to AMG 837 relative to AMG 837
[7] = system: GPR40 (hamster, Mesocricetus auratus); test: Agonist activity at hamster GPR40 in presence of 0.01% human serum albumin
[8] = Ratio of drug level in brain to plasma in rat at 5 mg/kg, po after 3 hrs; format: ADME, organism-based
[9] = Half life in cynomolgus monkey at 0.5 mg/kg, iv; format: ADME, organism-based, Macaca fascicularis; details: in vivo; method in brief: as §1
[10] = Cmax in cynomolgus monkey at 5 mg/kg, po; format: ADME, organism-based, Macaca fascicularis; set-up: dose 5 mg/kg, route oral; details: in vivo; method in brief: as §1
[11] = target: Free fatty acid receptor 1 (Macaca fascicularis, UniProt Q76JV1); test: Agonist activity at cynomolgus monkey GPR40 in presence of 0.01% human serum albumin relative to AMG 837
Sequence of Free fatty acid receptor 1 (Q76JV1 whole entry): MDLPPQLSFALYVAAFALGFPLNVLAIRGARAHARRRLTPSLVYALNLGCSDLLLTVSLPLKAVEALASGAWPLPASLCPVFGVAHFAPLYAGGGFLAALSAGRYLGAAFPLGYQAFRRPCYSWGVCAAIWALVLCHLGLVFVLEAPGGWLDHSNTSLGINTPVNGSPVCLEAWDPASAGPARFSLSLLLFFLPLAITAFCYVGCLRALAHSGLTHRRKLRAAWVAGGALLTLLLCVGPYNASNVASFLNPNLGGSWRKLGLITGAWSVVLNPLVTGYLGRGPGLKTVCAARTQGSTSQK

Sequence of Free fatty acid receptor 1 (Mus musculus) (Q76JU9 whole entry): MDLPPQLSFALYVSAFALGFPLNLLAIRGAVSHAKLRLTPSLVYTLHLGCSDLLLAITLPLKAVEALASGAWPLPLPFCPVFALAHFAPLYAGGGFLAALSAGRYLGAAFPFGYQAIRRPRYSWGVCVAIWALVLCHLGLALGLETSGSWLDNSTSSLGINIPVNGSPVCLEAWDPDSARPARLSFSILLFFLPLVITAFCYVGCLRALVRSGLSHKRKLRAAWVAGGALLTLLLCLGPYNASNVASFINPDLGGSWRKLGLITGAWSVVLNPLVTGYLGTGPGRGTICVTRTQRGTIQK
Sequence of Free fatty acid receptor 1 (Macaca fascicularis) (Q76JV1 whole entry): as the sequence (Q76JV1 whole entry) above
Sequence of Free fatty acid receptor 1 (Rattus norvegicus) (Q8K3T4 whole entry): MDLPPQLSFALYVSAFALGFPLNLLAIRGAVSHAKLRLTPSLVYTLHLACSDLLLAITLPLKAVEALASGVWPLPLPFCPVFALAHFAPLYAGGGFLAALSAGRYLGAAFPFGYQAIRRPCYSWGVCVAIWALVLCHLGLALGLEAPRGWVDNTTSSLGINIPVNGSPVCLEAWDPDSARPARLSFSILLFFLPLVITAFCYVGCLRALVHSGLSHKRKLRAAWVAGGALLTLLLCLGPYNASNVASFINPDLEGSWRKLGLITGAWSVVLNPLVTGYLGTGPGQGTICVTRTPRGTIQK

- Activity [1]: inactive
- Activity [2]: inactive
- Emax [3]: 41%
- Cmax [4]: 4400 nM
- Emax [6]: 96%
- Activity [7]: inactive
- Kp at 3 h [8]: 0.04
- half-life [9]: 7.6 h
- Cmax [10]: 1190 nM
- EC50 [11]: 29 nM
Structure (SMILES): Cc1cc(Cl)ccc1-c1cccc(COc2ccc([C@H](CC(=O)O)c3nccn3C)cc2)c1
- Activity [5]: Active
